The record followed here is ChEMBL document CHEMBL3259575, “Evaluation of a large library of (thiazol-2-yl)hydrazones and analogues as histone acetyltransferase inhibitors: enzyme and cellular studies” (2014).

For assay [1], the target named is Histone acetyltransferase p300 (Homo sapiens) (UniProt Q09472). As to the kind of experiment: Inhibition of recombinant human p300 catalytic domain (1284 to 1673 aa) using histone H3 at 100 uM after 1 hr by radiochemical assay in presence of [acetyl-3H]-acetyl coenzyme A.
For assay [2] the target is unchanged. As to the kind of experiment: Inhibition of recombinant human p300 catalytic domain (1284 to 1673 aa) using histone H3 at 200 uM after 1 hr by radiochemical assay in presence of [acetyl-3H]-acetyl coenzyme A.
The target is the same in assay [3]. Nature of the assay: Inhibition of recombinant human p300 catalytic domain (1284 to 1673 aa) using histone H3 at 400 uM after 1 hr by radiochemical assay in presence of [acetyl-3H]-acetyl coenzyme A.
For assay [4], the target named is Histone acetyltransferase KAT2B (Homo sapiens) (UniProt Q92831). As to the kind of experiment: Inhibition of recombinant human PCAF catalytic domain (492 to 658 aa) using histone H3 at 100 uM after 1 hr by radiochemical assay in presence of [acetyl-3H]-acetyl coenzyme A.
Assay [5] concerns U-937. As to the kind of experiment: Induction of apoptosis in human U937 cells at 100 uM after 30 hrs by FACS analysis relative to control in presence of CPTH6. The class given is functional, cell-based.
The subject of assay [6] is U-937. As to the kind of experiment: Induction of apoptosis in human U937 cells at 100 uM after 30 hrs by FACS analysis relative to control. The assay is classed as functional. The gist of the method: (§1)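 Cells cultured at 37 °C, 5% CO2 in RPMI-1640 plus 10% heat-inactivated FBS and antibiotics; treated 30 h; apoptosis read by FACS as the pre-G1 population, compared with untreated control.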
For orientation: In flow cytometry, cells or beads pass a laser one at a time.

The test system of assay [7] is U-937. As to the kind of experiment: Induction of apoptosis in human U937 cells at 100 uM after 30 hrs by FACS analysis relative to control relative to CPTH6. The class given is functional.
The subject of assay [8] is U-937. Nature of the assay: Induction of human U937 cell differentiation assessed as CD11c expression at 100 uM after 30 hrs by propidium iodide-based flow cytometry relative to control. The assay is classed as functional. The procedure, abridged:
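U937 cells treated 30 h, then stained 1 h at 4 °C in dark with PE-conjugated anti-CD11c (mouse IgG1-PE isotype for controls), washed, resuspended in PBS with propidium iodide; flow cytometry, CD11c-positive percentage after subtracting PI-positive dead cells, versus control.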

In assay [9] the test system is HCT-116. Nature of the assay: Induction of apoptosis in human HCT116 cells at 100 uM after 30 hrs by FACS analysis relative to control. The assay is classed as functional. The gist of the method: as §1
Assay [10] concerns HCT-116. Nature of the assay: Cell cycle arrest at G1 phase in human HCT116 cells at 100 uM after 30 hrs by propidium iodide-based flow cytometry relative to control. The class given is functional. The gist of the method: (§2)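 Cells kept at 37 °C, 5% CO2 in RPMI-1640 with 10% heat-inactivated FBS, penicillin, streptomycin, L-glutamine, amphotericin B; plated at 2 × 10^5 cells/mL, exposed 30 h, then suspended in PBS with 0.1% sodium citrate, 0.1% NP40 and propidium iodide; 30 min room temperature in dark; flow cytometry, cell-cycle phase distribution versus untreated control.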

In assay [11] the test system is U-937. As to the kind of experiment: Cell cycle arrest at G1 phase in human U937 cells at 100 uM after 30 hrs by propidium iodide-based flow cytometry relative to control. The class given is functional. The procedure, abridged:
as §2

For assay [12], the system named is U-937. Nature of the assay: Cell cycle arrest in human U937 cells assessed as reduction in cells at S phase at 100 uM after 30 hrs by propidium iodide-based flow cytometry relative to control. The class given is functional. The procedure, abridged: as §2

The source made the active and inactive calls. No cut-off for these calls is given here.

The term inhibition denotes the relative decrease from the control value, in per cent.

Sequence of Histone acetyltransferase KAT2B (Homo sapiens) (Q92831 whole entry, looked up, the tested form may be a part): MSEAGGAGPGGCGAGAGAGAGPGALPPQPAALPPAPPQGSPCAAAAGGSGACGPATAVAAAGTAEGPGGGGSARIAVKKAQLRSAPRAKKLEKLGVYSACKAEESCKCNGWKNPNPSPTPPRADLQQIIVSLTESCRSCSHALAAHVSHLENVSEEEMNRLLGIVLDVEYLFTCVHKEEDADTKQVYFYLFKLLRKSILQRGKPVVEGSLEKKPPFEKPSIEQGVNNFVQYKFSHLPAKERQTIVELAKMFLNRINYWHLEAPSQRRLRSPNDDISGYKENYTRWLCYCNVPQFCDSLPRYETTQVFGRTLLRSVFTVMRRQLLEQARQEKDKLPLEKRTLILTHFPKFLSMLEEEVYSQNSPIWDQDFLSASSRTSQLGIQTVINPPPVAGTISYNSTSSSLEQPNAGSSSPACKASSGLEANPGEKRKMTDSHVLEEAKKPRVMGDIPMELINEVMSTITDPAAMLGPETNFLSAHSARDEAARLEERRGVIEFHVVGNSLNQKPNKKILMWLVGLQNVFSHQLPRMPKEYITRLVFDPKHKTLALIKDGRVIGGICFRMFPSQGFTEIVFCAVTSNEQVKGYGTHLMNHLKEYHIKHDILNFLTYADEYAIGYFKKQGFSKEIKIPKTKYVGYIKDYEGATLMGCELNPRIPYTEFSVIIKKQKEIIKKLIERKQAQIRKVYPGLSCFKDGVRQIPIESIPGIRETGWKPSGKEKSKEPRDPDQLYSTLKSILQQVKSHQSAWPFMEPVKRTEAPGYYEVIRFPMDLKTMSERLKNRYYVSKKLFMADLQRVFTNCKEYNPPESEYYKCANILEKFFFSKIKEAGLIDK
Sequence of Histone acetyltransferase p300 (Homo sapiens) (Q09472 whole entry, the tested form may be a part): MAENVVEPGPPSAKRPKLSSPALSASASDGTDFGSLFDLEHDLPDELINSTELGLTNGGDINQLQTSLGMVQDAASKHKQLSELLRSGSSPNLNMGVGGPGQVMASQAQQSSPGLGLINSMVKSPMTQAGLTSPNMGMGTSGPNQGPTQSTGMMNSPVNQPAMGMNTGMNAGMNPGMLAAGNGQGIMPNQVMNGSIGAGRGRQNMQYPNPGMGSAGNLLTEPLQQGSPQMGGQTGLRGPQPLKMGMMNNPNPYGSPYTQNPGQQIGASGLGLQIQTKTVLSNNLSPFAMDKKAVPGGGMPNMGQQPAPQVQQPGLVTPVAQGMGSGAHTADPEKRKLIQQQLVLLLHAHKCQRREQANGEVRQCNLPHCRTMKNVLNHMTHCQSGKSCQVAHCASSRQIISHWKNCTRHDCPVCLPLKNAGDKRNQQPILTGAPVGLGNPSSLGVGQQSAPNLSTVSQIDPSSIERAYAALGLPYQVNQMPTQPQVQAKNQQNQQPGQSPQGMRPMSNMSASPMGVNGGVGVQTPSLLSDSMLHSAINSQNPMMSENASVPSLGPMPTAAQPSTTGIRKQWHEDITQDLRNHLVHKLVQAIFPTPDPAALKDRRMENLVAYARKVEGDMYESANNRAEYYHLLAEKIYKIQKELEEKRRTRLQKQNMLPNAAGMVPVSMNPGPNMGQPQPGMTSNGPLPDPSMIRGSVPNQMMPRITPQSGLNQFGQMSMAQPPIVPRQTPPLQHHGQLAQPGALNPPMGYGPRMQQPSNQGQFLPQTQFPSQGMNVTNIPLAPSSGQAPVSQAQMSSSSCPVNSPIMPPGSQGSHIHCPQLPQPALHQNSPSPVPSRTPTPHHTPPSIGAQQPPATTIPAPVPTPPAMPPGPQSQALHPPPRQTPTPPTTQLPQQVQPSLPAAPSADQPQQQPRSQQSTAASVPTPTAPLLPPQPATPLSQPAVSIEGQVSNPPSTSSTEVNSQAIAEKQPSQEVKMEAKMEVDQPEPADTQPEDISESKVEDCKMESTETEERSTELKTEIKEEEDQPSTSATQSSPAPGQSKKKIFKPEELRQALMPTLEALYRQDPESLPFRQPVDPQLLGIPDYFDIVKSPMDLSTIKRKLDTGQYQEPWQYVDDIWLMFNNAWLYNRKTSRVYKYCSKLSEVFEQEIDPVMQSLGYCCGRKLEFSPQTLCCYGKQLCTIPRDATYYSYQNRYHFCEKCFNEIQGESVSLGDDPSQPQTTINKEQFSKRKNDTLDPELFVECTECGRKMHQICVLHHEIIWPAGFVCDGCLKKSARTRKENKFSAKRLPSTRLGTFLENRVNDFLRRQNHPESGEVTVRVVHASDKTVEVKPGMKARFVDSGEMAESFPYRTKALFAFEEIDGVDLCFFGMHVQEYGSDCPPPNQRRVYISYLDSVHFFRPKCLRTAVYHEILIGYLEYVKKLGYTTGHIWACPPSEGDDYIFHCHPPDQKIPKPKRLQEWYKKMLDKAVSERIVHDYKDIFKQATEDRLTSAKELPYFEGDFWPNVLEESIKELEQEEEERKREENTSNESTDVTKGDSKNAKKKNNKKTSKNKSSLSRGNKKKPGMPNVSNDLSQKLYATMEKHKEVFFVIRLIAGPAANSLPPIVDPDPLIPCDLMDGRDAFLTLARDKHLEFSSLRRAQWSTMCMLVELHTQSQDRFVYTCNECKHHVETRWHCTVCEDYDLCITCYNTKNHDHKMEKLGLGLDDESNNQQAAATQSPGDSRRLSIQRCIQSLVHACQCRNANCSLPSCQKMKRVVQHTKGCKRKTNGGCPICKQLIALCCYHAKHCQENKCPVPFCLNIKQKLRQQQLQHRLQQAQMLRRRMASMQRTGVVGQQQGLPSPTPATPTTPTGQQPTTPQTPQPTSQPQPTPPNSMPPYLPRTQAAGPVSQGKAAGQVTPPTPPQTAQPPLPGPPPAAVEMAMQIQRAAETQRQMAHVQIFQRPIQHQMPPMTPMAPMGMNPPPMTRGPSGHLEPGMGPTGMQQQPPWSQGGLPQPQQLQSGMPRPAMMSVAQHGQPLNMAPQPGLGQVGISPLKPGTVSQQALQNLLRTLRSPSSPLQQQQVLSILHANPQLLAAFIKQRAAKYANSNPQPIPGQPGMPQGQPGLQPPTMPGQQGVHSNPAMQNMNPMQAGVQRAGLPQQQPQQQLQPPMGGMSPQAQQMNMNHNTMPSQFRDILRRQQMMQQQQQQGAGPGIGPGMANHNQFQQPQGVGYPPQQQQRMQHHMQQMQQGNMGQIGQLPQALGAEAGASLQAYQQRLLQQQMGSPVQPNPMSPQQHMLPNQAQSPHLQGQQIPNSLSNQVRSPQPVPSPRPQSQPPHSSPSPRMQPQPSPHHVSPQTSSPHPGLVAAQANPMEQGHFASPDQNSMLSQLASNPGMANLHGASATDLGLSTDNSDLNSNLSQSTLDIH

Turning to `C/C(=N/Nc1nc(-c2ccc(Cl)cc2)cs1)c1cc2ccccc2oc1=O`, the inhibition is 62% in assay [1], 86% in assay [2], 97% in assay [3] and 11% in assay [4]. Besides, the outcome with U-937 [5] and with U-937 [8] was Active. The Activity is reported as 44% with U-937 [6] and 10% with HCT-116 [9]. Besides, the “fold change (FC)” value in the assay on U-937 [7] worked out at 1.5.
On to `CC1CC/C(=N/Nc2nc(-c3ccc(Cl)cc3)cs2)C1` (stereo not given), for which the inhibition in assay [1] stood at 27%; in [4] it was 0%. The Activity with U-937 [6] worked out at 29%; in the assay with HCT-116 [9] it was 11.5%.
On to `CC1CC/C(=N/Nc2nc(-c3cc4ccccc4oc3=O)cs2)C1` (stereo not given), for which the inhibition in assay [1] worked out at 41%; in [2], 52%; in assay [3] it was 69%; in [4] it was 13%. The outcome in the assay with HCT-116 [10] was Active.
Regarding `C/C(=N/Nc1nc(-c2ccc(Cl)cc2)cs1)c1ccccn1`, the inhibition came to 51% in [1], 69% in assay [2], 87% in assay [3] and 10% in [4]. Also, the result in the assay on U-937 [11], with U-937 [12] and in the assay on U-937 [8] was Active.
For the molecule `Clc1ccc(-c2csc(N/N=C\c3c[nH]c4ccccc34)n2)cc1`, the inhibition in assay [1] turned out to be 61%; in assay [2] it was 79%; in assay [3], 97%; in assay [4] it was 0%. The outcome with U-937 [5] and with U-937 [8] was Active. For the same molecule, the Activity in the assay on U-937 [6] was 44%; in the assay with HCT-116 [9], 10%. For the same molecule, in the assay on U-937 [7], the “fold change (FC)” value is 1.5.
With `Fc1ccc(-c2csc(NN=C3CCCC3)n2)cc1`, the inhibition in [1] was determined as 35%; in [2], 62%; in assay [3], 91%; in assay [4], 12%. Further, the result in the assay on U-937 [5], in the assay with U-937 [11], in the assay on U-937 [12], with HCT-116 [10] and in the assay on U-937 [8] was Active. Further, the Activity in the assay with U-937 [6] is listed as 44%; in the assay on HCT-116 [9], 10%. For the same molecule, in the assay with U-937 [7], the “fold change (FC)” value came to 1.5.
Take `O=[N+]([O-])c1cccc(-c2csc(NN=C3CCCC3)n2)c1`: the inhibition was 44% in assay [1], 51% in [2], 60% in [3] and 15% in assay [4].
Turning to `CC(C)=NNc1nc(-c2ccc(Br)cc2)cs1`, the inhibition in [1] is 42%; in assay [2] it was 53%; in assay [3] it was 63%; in assay [4], 13%.
For `O=c1cc(-c2ccc(Cl)cc2)nc(NN=C2CCCC2)[nH]1` the same measures were 31%, 46%, 54% and 10%.
For the molecule `CC1CC/C(=N/Nc2nc(-c3ccc(Cl)cc3)cc(=O)[nH]2)C1` (stereo not given), the inhibition in assay [1] came out at 41%; in [2] it was 55%; in assay [3], 64%; in [4], 8%.
On to `CC(C)=NNc1nc(-c2cccc([N+](=O)[O-])c2)cs1`, for which the inhibition in [1] came to 33%; in [2] it was 54%; in assay [3] it was 76%; in [4], 7%. In addition, in the assay with HCT-116 [10], the outcome was Active. The Activity in the assay on HCT-116 [9] turned out to be 10%.
For `c1ccc(-c2csc(NN=C3CCCC3)n2)cc1`, the inhibition in assay [1] was 37%; in assay [2], 56%; in assay [3], 54%; in assay [4] it was 15%.
With `Clc1ccc(-c2csc(NN=C3CCCC3)n2)cc1`, the inhibition in assay [1] is 34%; in assay [2] it was 47%; in assay [3], 61%; in assay [4], 1%.
For `COc1cccc(-c2csc(NN=C3CCCC3)n2)c1` the same measures were 31%, 51%, 62% and 11%.
